What was measured:
[1] = biological target: T1, 5-HT1A (Homo sapiens, UniProt P08908); assay: radioligand competition, [3H]8-OH-DPAT; format: binding; details: Cheng-Prusoff
T1 sequence (P08908 1-422): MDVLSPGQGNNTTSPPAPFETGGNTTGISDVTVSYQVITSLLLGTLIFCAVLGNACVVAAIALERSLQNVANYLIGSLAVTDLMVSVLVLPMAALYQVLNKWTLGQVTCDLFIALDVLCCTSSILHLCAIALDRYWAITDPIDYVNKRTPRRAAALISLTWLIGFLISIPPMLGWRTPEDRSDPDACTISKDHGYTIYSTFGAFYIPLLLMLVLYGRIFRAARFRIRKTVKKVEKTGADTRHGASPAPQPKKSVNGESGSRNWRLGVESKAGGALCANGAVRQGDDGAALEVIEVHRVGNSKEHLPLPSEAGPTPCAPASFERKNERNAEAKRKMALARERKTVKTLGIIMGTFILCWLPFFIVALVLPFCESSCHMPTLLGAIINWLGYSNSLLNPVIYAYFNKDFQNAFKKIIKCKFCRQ
Outline: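 Human cloned 5-HT1A receptors expressed in HeLa cells were labelled with [3H]8-OH-DPAT and displaced by the test compound. Each experiment was run in triplicate.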

[2] = biological target: T2, α1a-AR (Homo sapiens, UniProt P35348); assay: radioligand competition, [3H]prazosin; format: binding; details: Cheng-Prusoff
T2 sequence (P35348 1-466): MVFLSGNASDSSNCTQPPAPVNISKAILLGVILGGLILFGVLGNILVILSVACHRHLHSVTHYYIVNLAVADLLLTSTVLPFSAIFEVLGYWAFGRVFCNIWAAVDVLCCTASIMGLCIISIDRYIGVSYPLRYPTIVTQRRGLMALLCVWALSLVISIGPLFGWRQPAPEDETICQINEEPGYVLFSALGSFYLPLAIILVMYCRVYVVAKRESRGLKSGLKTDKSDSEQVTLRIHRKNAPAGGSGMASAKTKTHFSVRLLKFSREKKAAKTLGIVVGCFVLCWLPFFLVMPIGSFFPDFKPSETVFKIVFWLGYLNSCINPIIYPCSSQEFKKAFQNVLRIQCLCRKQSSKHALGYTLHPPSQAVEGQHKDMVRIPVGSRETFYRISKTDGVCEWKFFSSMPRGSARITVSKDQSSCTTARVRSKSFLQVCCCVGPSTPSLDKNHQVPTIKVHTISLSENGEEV
Outline: (§1)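 Binding was measured with [3H]prazosin on cloned human α1-adrenoceptor subtypes expressed in CHO cells. Each experiment was run in triplicate.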

[3] = biological target: T3, hD3 (Homo sapiens, UniProt P35462); assay: radioligand competition, [3H]N-methylspiperone; format: binding; details: Cheng-Prusoff
Outline: (§2)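 Radioligand displacement used [3H]N-methylspiperone at human D3 or D4 receptors stably expressed in HEK293 cells. Samples were run in triplicate. IC50 values were converted to Ki with the Cheng–Prusoff equation and given as pKi (−logKi).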

[4] = biological target: T4, α1b-AR (Homo sapiens, UniProt P35368); assay: radioligand competition, [3H]prazosin; format: binding; details: Cheng-Prusoff
T4 sequence (P35368 1-520): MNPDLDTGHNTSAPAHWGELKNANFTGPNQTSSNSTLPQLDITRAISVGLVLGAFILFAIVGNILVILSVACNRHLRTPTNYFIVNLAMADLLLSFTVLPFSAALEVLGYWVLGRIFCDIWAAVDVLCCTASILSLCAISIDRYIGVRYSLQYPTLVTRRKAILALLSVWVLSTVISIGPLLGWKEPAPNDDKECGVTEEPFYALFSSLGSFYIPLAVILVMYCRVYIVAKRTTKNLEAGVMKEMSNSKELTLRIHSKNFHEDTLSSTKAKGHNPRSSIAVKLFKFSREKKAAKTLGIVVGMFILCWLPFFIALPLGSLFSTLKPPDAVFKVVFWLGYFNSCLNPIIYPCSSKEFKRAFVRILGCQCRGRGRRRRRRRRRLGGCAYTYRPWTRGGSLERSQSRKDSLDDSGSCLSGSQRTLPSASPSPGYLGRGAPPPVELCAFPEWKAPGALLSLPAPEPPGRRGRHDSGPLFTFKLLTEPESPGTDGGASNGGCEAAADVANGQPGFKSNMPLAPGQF
Outline: as §1

[5] = biological target: T5, hD4 (Homo sapiens, UniProt P21917); assay: radioligand competition, [3H]N-methylspiperone; format: binding; details: Cheng-Prusoff
T5 sequence (P21917 1-419): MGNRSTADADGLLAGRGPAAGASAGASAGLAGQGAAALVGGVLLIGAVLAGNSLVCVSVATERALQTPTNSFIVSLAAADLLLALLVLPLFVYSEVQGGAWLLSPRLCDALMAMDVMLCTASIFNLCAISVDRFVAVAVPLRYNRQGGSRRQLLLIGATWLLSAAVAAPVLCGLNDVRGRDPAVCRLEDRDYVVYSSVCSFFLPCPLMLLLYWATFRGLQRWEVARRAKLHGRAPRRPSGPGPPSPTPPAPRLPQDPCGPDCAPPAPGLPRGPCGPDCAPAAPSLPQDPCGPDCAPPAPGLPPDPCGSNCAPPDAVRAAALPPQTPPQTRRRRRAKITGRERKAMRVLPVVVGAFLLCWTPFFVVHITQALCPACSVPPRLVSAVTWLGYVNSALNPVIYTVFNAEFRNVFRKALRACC
Outline: as §2

[6] = biological target: T6, α1d-AR (Homo sapiens, UniProt P25100); assay: radioligand competition, [3H]prazosin; format: binding; details: Cheng-Prusoff
T6 sequence (P25100 1-572): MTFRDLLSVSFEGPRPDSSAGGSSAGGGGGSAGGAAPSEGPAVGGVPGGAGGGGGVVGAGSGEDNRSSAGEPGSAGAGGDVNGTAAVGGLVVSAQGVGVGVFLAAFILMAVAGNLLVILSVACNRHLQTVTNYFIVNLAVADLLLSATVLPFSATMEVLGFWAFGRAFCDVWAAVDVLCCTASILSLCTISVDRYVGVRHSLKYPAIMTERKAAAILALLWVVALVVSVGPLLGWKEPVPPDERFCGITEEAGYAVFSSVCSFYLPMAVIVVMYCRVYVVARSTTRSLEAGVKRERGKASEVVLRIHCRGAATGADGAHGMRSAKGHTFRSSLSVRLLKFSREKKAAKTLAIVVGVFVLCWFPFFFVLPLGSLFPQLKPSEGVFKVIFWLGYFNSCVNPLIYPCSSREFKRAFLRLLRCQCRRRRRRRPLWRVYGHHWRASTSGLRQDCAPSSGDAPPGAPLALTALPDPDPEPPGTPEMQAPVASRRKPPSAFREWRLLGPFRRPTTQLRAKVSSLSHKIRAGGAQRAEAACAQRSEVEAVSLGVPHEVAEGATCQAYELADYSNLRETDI
Outline: as §1

[7] = biological target: T3, hD3; assay: mitogenesis assay; format: cell-based; details: full agonist
[8] = biological target: D1 (Homo sapiens, UniProt P21728); assay: cAMP assay; format: cell-based; details: antagonist
[9] = biological target: T1, 5-HT1A; assay: […]GTPγS binding; format: biochemical; details: agonist

T3 sequence (P35462 whole entry): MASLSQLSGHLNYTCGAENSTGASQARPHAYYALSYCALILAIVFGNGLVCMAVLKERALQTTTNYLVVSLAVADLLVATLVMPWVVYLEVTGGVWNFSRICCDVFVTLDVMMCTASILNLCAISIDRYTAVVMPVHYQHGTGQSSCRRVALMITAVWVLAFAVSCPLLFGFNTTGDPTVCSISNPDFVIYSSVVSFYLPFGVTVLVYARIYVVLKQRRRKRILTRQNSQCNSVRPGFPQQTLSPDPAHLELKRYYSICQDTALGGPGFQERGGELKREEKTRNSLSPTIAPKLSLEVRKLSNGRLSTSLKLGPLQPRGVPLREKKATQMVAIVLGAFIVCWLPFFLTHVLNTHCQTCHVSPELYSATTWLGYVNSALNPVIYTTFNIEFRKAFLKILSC
Sequence of D1 (P21728 whole entry): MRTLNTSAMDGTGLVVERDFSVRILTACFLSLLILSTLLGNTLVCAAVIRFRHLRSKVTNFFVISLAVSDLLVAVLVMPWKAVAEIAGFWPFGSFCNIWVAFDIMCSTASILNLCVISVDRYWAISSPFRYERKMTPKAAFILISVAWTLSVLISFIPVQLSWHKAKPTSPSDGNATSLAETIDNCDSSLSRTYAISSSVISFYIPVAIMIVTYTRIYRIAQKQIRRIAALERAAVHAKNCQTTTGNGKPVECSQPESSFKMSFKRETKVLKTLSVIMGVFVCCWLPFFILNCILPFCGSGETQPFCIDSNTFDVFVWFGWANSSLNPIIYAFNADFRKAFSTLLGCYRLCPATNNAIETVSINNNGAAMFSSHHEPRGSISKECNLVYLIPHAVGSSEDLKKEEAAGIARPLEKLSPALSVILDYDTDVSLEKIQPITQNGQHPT

| SMILES | pKi, human cloned receptor / 5-HT1A [1] | pKi, human cloned receptor / α1 ^a [2] | pKi, human cloned receptor / D3 [3] | pKi, human cloned receptor / D2 [4] | pKi, human cloned receptor / D4 [5] | pKi, human cloned receptor / α1 ^d [6] | Functional profile of 8 / pEC50 (pIC50) [7] | Functional profile of 8 / pEC50 (pIC50) [8] | pKi, human cloned receptor / α1 ^a [4] | Functional profile of 8 / pEC50 (pIC50) [9] | pKi, human cloned receptor / D3 [2] | pKi, human cloned receptor / D3 [4] | pKi, human cloned receptor / D3 [6] |
| --- | --- | --- | --- | --- | --- | --- | --- | --- | --- | --- | --- | --- | --- |
| c1ccc(C2(c3ccccc3)COCC(CNCCOc3ccc4c(c3)OCO4)O2)cc1 (centres unmarked) [compound 13, 2-(Benzo[d][1,3]dioxol-5-yloxy)-N-((6,6-diphenyl-1,4-dioxan-2-yl)methyl)ethanamine] | 8.04 | 6.32 | 6.99 | < 6 | 6.79 | 6.81 |  |  |  |  |  |  |  |
| Oc1cccc(OCCNCC2COCC(c3ccccc3)(c3ccccc3)O2)c1 (centres unmarked) [compound 8, 3-(2-(((6,6-Diphenyl-1,4-dioxan-2-yl)methyl)amino)ethoxy)phenol] |  | < 6 |  |  |  | 6.56 | 8.99 ± 0.09 | 5.49 ± 0.10 | < 6 | 8.28 ± 0.15 |  |  |  |
| COc1cccc(OCCNCC2COCC(c3ccccc3)(c3ccccc3)O2)c1 (centres unmarked) [compound 7, N-((6,6-Diphenyl-1,4-dioxan-2-yl)methyl)-2-(3-methoxyphenoxy)ethanamine] | 8.91 | 6.41 | 7.37 | < 6 | 6.45 | 6.98 |  |  |  |  |  |  |  |
| COc1cccc(OCCNCC2COCC(c3ccccc3)(c3ccccc3)O2)c1OC (centres unmarked) [compound 11, 2-(2,3-Dimethoxyphenoxy)-N-((6,6-diphenyl-1,4-dioxan-2-yl)methyl)ethanamine] |  |  | 6.79 |  | 6.87 |  |  |  |  |  |  |  |  |
| COc1ccc(OCCNCC2COCC(c3ccccc3)(c3ccccc3)O2)cc1 (centres unmarked) [compound 9, N-((6,6-Diphenyl-1,4-dioxan-2-yl)methyl)-2-(4-methoxyphenoxy)ethanamine] | 7.17 |  | 6.41 |  | 6.45 |  |  |  |  |  | < 6 | < 6 | < 6 |
| c1ccc(OCCNCC2COCC(c3ccccc3)(c3ccccc3)O2)cc1 (centres unmarked) [compound 4, N-((6,6-diphenyl-1,4-dioxan-2-yl)methyl)-2-phenoxyethan-1-amine] |  |  | 7.92 |  |  |  |  |  |  |  |  |  |  |
| COc1cccc(OC)c1OCCNCC1COCC(c2ccccc2)(c2ccccc2)O1 (centres unmarked) [compound 2, 2] |  |  | 6.34 |  | 5.77 |  |  |  |  |  |  |  |  |
| Oc1ccc(OCCNCC2COCC(c3ccccc3)(c3ccccc3)O2)cc1 (centres unmarked) [compound 10, 10] | 7.59 | 6.56 | 7.37 | < 6 | 6.49 | 7.01 |  |  |  |  |  |  |  |
| COc1ccc(OCCNCC2COCC(c3ccccc3)(c3ccccc3)O2)cc1OC (centres unmarked) [compound 12, 2-(3,4-Dimethoxyphenoxy)-N-((6,6-diphenyl-1,4-dioxan-2-yl)methyl)ethanamine] | 7.71 |  | 6.10 |  | 5.84 |  |  |  |  |  | < 6 | < 6 | < 6 |

Reference: paper PMC8378419 (ACS chemical neuroscience, 2019)
